Measured values from ChEMBL document CHEMBL1221173, “Dynamic imaging of protease activity with fluorescently quenched activity-based probes” (Nat Chem Biol, 2005).
Calls of active or inactive are those of the source. No cut-off for these calls is given here.

Tests used:
Cathepsin B (Bos taurus) [1] = target: Cathepsin B (Bos taurus) (UniProt P07688); assay: Inhibition of bovine cathepsin B using Z-RR-AMC substrate assessed as inhibition association constant by fluorimetric assay
Procedure, shortened: (§1)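 Cathepsin B or L (1 nM final) with inhibitor at 10–2,000 nM plus 10 µM substrate (Z-RR-AMC for B, Km 114 µM; Z-FR-AMC for L, Km 7.1 µM), 3.5% DMSO. AMC fluorescence (Ex 370/Em 460 nm) read continuously for 30 min. k_app from inhibition curves converted to k_ass = k_app(1+[S]/K_M).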

[2] = target: Procathepsin L (Homo sapiens) (UniProt P07711); assay: Inhibition of human cathepsin L using Z-FR-AMC substrate assessed as inhibition association constant by fluorimetric assay; procedure, shortened: as §1
Sequence of Procathepsin L (Homo sapiens) (P07711 114-333 limits assumed): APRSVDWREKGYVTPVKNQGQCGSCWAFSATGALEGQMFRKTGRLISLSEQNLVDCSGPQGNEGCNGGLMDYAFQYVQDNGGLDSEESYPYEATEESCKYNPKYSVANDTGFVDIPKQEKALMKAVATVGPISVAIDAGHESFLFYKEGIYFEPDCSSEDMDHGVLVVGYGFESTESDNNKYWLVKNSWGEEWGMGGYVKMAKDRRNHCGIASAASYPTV

[3] = target: Cathepsin B (Homo sapiens) (UniProt P07858); assay: Binding affinity to cathepsin B in human MCF10A cells grown on reconstituted basement membrane exposed to 1 uM compounds assessed as protein labeling after 3 days by confocal fluorescence microscopy; conditions: MCF-10A
[4] = target: Cathepsin S (Homo sapiens) (UniProt P25774); assay: Binding affinity to recombinant cathepsin S assessed as protein labeling at 0.1 to 10 uM after 30 mins using SDS-PAGE and Typhoon laser flatbed canning method
Sequence of Cathepsin S (Homo sapiens) (P25774 115-331 limits assumed): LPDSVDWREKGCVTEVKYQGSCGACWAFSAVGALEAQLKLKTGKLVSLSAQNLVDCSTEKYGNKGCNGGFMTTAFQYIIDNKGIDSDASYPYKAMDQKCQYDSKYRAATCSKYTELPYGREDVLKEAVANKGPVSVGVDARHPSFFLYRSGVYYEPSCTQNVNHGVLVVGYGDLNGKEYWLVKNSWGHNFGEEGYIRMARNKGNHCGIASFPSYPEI

[5] = Binding affinity to recombinant cathepsin X assessed as protein labeling at 0.1 to 10 uM after 30 mins using SDS-PAGE and Typhoon laser flatbed canning method
[6] = target: Cathepsin B (Mus musculus) (UniProt P10605); assay: Binding affinity to cathepsin B in mouse NIH/3T3 cells monolayers assessed as protein labeling at 1 uM after 4 to 5 hrs by fluorescence microscopy; format: cell-based; conditions: NIH3T3
Sequence of Cathepsin B (Mus musculus) (P10605 80-333 limits assumed): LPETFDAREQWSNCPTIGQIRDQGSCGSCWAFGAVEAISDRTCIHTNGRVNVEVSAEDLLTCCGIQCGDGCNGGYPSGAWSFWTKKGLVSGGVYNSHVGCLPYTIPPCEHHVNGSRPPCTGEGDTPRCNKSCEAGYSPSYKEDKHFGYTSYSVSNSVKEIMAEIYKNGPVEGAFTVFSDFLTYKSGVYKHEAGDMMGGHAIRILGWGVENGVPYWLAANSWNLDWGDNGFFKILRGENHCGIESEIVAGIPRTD
Procedure, shortened: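 Live NIH-3T3 cells on glass coverslips, pretreated 1 h with JPM-OEt (50 µM) or 0.1% DMSO. Probe (1 µM) added to growth medium, pH 7.4, for 4–5 h. Moved to phenol red-free medium with LysoTracker (50 nM final) for lysosome co-localization, then imaged by inverted fluorescence microscopy. Some cells first washed 3 h in medium with JPM-OEt or DMSO.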

[7] = Cytotoxicity against mouse NIH/3T3 cells; format: cell-based; conditions: nih3t3
[8] = target: Procathepsin L (Homo sapiens) (UniProt P07711); assay: Binding affinity to human recombinant cathepsin L assessed as protein labeling at 0.1 to 10 uM after 30 mins using SDS-PAGE and Typhoon laser flatbed canning method
Procedure, shortened: (§2)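 Recombinant enzyme (cathepsin B, bovine, 0.4 µg; cathepsin L, human, 0.7 µg) in pH 5.5 acetate buffer (50 mM acetate, 2 mM DTT, 5 mM MgCl₂). Optional 30 min pretreatment at 25 °C with general papain-family inhibitor JPM-OEt (25 µM), or DMSO. Probe at increasing concentrations for 30 min. Stopped with SDS sample buffer, SDS-PAGE, gel fluorescence scanned.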

[9] = target: T1, Procathepsin L (Mus musculus) (UniProt P06797); assay: Binding affinity to cathepsin L in mouse NIH/3T3 cells assessed as protein labeling at 1 uM after 30 mins using SDS-PAGE and Typhoon laser flatbed canning method; format: cell-based; conditions: NIH3T3
T1 sequence (whole entry): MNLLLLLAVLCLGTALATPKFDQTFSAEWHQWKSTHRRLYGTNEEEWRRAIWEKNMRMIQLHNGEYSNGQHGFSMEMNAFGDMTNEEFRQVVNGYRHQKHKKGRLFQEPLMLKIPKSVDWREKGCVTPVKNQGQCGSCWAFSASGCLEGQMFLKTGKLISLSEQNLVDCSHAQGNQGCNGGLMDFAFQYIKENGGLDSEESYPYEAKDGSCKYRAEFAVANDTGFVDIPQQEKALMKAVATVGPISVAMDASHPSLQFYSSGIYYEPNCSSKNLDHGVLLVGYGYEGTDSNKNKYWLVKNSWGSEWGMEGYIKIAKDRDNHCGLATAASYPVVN
Procedure, shortened: (§3)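 NIH-3T3 monolayers seeded one day before. Pretreated 1 h with JPM-OEt (50 µM) or 0.1% DMSO, then probe added to medium at pH 7.4 (final DMSO 0.2%) for the indicated times. Cells PBS-washed and lysed in SDS sample buffer, then boiled. Equal protein run on 12% SDS-PAGE, gel scanned at Ex/Em 532/580 nm.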

[10] = target: Procathepsin L (Homo sapiens) (UniProt P07711); assay: Binding affinity to cathepsin L in human MCF10A cells grown on reconstituted basement membrane exposed to 1 uM compounds assessed as protein labeling after 3 days by confocal fluorescence microscopy; conditions: MCF-10A
[11] = target: Cathepsin B (Homo sapiens) (UniProt P07858); assay: Binding affinity to cathepsin B in 8 day old human MCF10A cells grown on reconstituted basement membrane assessed as protein labeling exposed to 1 uM for 3 hrs followed by washing overnight with growth media by confocal fluorescence microscopy; format: cell-based; conditions: MCF-10A
Procedure, shortened: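 Day 8 three-dimensional MCF-10A cultures on reconstituted basement membrane, grown without probe. Treated with 1 µM probe for 3 h in assay medium (2% horse serum, 5 ng/ml EGF), washed overnight, then cold-methanol fixed. Immunostained overnight at 4 °C with rabbit anti-human cathepsin B, then secondary antibody and DAPI. Imaged by confocal microscopy.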

Cathepsin B (Bos taurus) [12] = target: Cathepsin B (Bos taurus) (UniProt P07688); assay: Binding affinity to bovine recombinant cathepsin B assessed as protein labeling at 0.1 to 10 uM after 30 mins using SDS-PAGE and Typhoon laser flatbed canning method; procedure, shortened: as §2
[13] = target: Cathepsin B (Mus musculus) (UniProt P10605); assay: Binding affinity to cathepsin B in mouse NIH/3T3 cells assessed as protein labeling at 1 uM after 30 mins using SDS-PAGE and Typhoon laser flatbed canning method; format: cell-based; conditions: NIH3T3; procedure, shortened: as §3

Structure (SMILES)	INH (Cathepsin B (Bos taurus) [1]) [M⁻¹ s⁻¹]	INH [2] [M⁻¹ s⁻¹]	Activity [3]	Activity [4]	Activity [5]	Activity [6]	Activity [7]	Activity [8]	Activity [9]	Activity [10]	Activity [11]	Activity (Cathepsin B (Bos taurus) [12])	Activity [13]
COc1ccc(-c2ccc3n2[B-](F)(F)[N+]2=C(C)C(CCC(=O)NCCCCCC(=O)NCCCC[C@@H](NC(=O)[C@H](N)Cc4ccccc4)C(=O)COC(=O)c4c(C)cccc4C)=C(C)C2=C3)cc1	38500	296000											
COc1ccc(-c2ccc3n2[B-](F)(F)[N+]2=C(C)C(CCC(=O)NCCCCCC(=O)NCCCC[C@@H](NC(=O)[C@@H](Cc4ccccc4)NC(=O)OCc4ccccc4)C(=O)COC(=O)c4c(C)cccc4C)=C(C)C2=C3)cc1	1260	2580	Active	Active	Active	Active	Non-toxic	Active	Active	Active	Active	Active	Active
COc1ccc(-c2ccc3n2[B-](F)(F)[N+]2=C(C)C(CCC(=O)NCCCCCC(=O)NCCCC[C@@H](NC(=O)[C@@H](Cc4ccccc4)NC(=O)OC(C)(C)C)C(=O)COC(=O)c4c(C)cccc4C)=C(C)C2=C3)cc1	212	1180											
COc1ccc(-c2ccc3n2[B-](F)(F)[N+]2=C(C)C(CCC(=O)NCCCCCC(=O)NCCCC[C@@H](NC(=O)[C@@H](Cc4ccccc4)NC(=O)OCc4ccccc4)C(=O)COC(=O)CNC(=O)C4CCN(S(=O)(=O)c5ccccc5-c5c6cc/c(=[N+](/C)c7ccccc7)cc-6oc6cc(Nc7ccccc7)ccc56)CC4)=C(C)C2=C3)cc1	275	7000	Active	Active	Active	Active	Non-toxic	Active	Active	Active		Active	inactive
